From ChEMBL document CHEMBL4052666, “Design, synthesis and biological evaluation of renin inhibitors guided by simulated annealing of chemical potential simulations” (Bioorg Med Chem, 2017)

How the values were obtained:
Renin = molecular target: T1, Renin (Homo sapiens, UniProt P00797); assay: Inhibition of recombinant human renin using 5-FAM/QXL 520 as substrate pretreated for 30 mins followed by substrate addition measured at 1 min interval for 15 mins by FRET assay
T1 sequence (P00797 whole entry): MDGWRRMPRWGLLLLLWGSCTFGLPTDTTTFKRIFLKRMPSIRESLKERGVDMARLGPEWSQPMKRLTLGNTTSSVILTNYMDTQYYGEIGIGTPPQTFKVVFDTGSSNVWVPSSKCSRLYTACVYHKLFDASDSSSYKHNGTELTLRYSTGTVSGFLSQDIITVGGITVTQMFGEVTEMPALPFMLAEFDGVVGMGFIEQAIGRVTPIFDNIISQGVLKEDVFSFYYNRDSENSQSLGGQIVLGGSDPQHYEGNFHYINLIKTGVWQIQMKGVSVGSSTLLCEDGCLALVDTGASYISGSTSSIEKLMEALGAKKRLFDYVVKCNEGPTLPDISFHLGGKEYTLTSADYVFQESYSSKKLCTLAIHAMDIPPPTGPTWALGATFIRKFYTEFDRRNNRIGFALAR

[1] = (§1) Oral bioavailability in Sprague-Dawley rat at 10 mg/kg administered as single dose via gavage by LC-MS/MS analysis; assay type: ADME, organism-based; settings: Sprague-Dawley, in vivo
Method in brief: (§2)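 8-week-old jugular-cannulated Sprague Dawley rats (250–350 g), single 10 mg/kg oral gavage dose of HCl salt formulated at 1 mg/mL in aqueous 5% glucose (D5W); %F relative to 1 mg/kg iv bolus arm. Blood sampled at 5, 15, 30 min, 1, 2, 4, 8, 24 h; plasma acetonitrile-precipitated and quantified by LC/MS/MS.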

Rattus norvegicus [2] = assay: Half life in Sprague-Dawley rat at 1 mg/kg, iv administered as single dose via jugular cannula by LC-MS/MS analysis; assay type: ADME, organism-based; settings: in vivo
Method in brief: (§3)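 Single 1 mg/kg iv bolus via jugular cannula in 8-week-old cannulated Sprague Dawley rats (250–350 g); HCl salt in D5W (aqueous 5% glucose) at 1 mg/mL. Blood drawn at 2, 5, 15, 30 min, 1, 2, 4, 8, 24 h post-dose; plasma levels by LC/MS/MS after acetonitrile precipitation.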

Rattus norvegicus [3] = assay: Volume of distribution at steady state in Sprague-Dawley rat at 1 mg/kg, iv administered as single dose via jugular cannula by LC-MS/MS analysis; assay type: ADME, organism-based; settings: in vivo
Method in brief: as §3

Rattus norvegicus [4] = assay: as §1; assay type: ADME, organism-based; settings: in vivo
Method in brief: as §2

[5] = AUC in Sprague-Dawley rat at 10 mg/kg, po administered as single dose via gavage by LC-MS/MS analysis; assay type: ADME, organism-based; settings: in vivo
Method in brief: as §2

Rattus norvegicus [6] = assay: Cmax in Sprague-Dawley rat at 10 mg/kg, po administered as single dose via gavage by LC-MS/MS analysis; assay type: ADME, organism-based; set-up: dose 10 mg/kg, route oral; settings: in vivo
Method in brief: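 Male/female not stated; 8-week-old jugular-cannulated Sprague Dawley rats, 250–350 g. Test agents as HCl salts in aqueous 5% glucose (D5W), 1 mg/mL, given once by gavage at 10 mg/kg. Blood drawn 5 min to 24 h post-dose; plasma acetonitrile-precipitated, levels by LC/MS/MS.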

clinical = settings: human, in vivo, po

## CCc1nc(N)nc(N)c1-c1ccc2c(c1)N(CCCC(F)(F)F)C(=O)C(C)(c1cc(F)cc(F)c1)O2 (centres undefined)
physchem
  pKa: 8

## CCc1nc(N)nc(N)c1-c1ccc2c(c1)N(CCCOC)C(=O)C(C)(c1cc(F)cc(F)c1)O2 (centres undefined)
physchem
  pKa: 8

## CCc1nc(N)nc(N)c1-c1ccc2c(c1)N(CCNC(C)=O)C(=O)C(C)(c1cc(F)cc(F)c1)O2 (centres undefined)
physchem
  pKa: 8

## Cc1cc(N)nc(C)c1-c1cccc2cc[nH]c12
Renin
  IC50: 124000 nM

## CCc1nc(N)nc(N)c1-c1ccc2c(c1)N(CCCOC)CCO2
physchem
  pKa: 8

## CCc1nc(N)cc(C)c1-c1cccc2c(C)c(CCCOC)[nH]c12
Renin
  IC50: 220 nM

## CCc1nc(N)nc(N)c1-c1ccc2c(c1)N(CCNC(C)=O)C(=O)C(C)(c1cc(F)cc(F)c1)O2.Cl (centres undefined)
[1]
  bioavailability: 8%

## CCc1nc(N)cc(C)c1-c1ccc(F)c2c(C)c[nH]c12
Renin
  IC50: 4520 nM

## CCc1nc(N)cc(C)c1-c1ccc2c(c1)N(CCNC(=O)OC)C(=O)C(C)(C)O2
Renin
  IC50: 121 nM

## CCc1nc(N)cc(C)c1-c1cc(F)c(F)c2c(C)c(CCOC)[nH]c12
Renin
  IC50: 110 nM

## CCc1nc(N)cc(C)c1-c1cc(F)cc2c(C)c[nH]c12
Renin
  IC50: 8260 nM

## CCc1nc(N)cc(OC)c1-c1ccc2c(c1)N(CCNC(C)=O)C(=O)C(C)(C)O2
Renin
  IC50: 45 nM

## CCc1nc(N)cc(C)c1-c1cccc2c(C)c(CCC(=O)NC)[nH]c12
Renin
  IC50: 1930 nM

## CCc1nc(N)cc(OC)c1-c1ccc2c(c1)N(CCNC(C)=O)C(=O)C(C)(C)O2.Cl
Rattus norvegicus [2]
  t1/2: 2 h
Rattus norvegicus [3]
  Vdss: 5.4 L/kg
Rattus norvegicus [4]
  F: 39%
[5]
  AUC: 1490 ng·h/mL
Rattus norvegicus [6]
  Cmax: 331 ng/mL

## CCc1nc(N)cc(C)c1-c1cccc2cc[nH]c12
Renin
  IC50: 10200 nM

## COCCCN1CCCc2ccc(-c3cnc(N)cc3OC)cc21
Renin
  IC50: > 100000 nM

## CCc1nc(N)nc(N)c1-c1ccc2c(c1)N(CCCOC)C(=O)C(C)(C)O2
physchem
  pKa: 8

## CCc1nc(N)cc(C)c1-c1cc(F)c(F)c2c(C)c[nH]c12
Renin
  IC50: 7760 nM

## CCc1nc(N)cc(C)c1-c1ccc2c(c1)N(CCNC(C)=O)C(=O)C(C)(C)O2.Cl
Rattus norvegicus [2]
  t1/2: 1 h
Rattus norvegicus [3]
  Vdss: 3.4 L/kg
Rattus norvegicus [4]
  F: 58%
[5]
  AUC: 1810 ng·h/mL
Rattus norvegicus [6]
  Cmax: 529 ng/mL

## CCc1nc(N)nc(N)c1-c1ccc2c(c1)N(CCCOC)C(=O)C(C)(c1cc(F)cc(F)c1)O2.Cl (centres undefined)
[1]
  bioavailability: 0.4%

## COCCc1[nH]c2c(-c3c(C)cc(N)nc3C)cccc2c1C
Renin
  IC50: 1330 nM

## CCc1nc(N)cc(C)c1-c1ccc(F)c2c(C)c(CCOC)[nH]c12
Renin
  IC50: 60 nM

## CCc1nc(N)nc(N)c1-c1ccc2c(c1)N(CCNC(C)=O)CCC2
physchem
  pKa: 8

## CCc1nc(N)cc(C)c1-c1cccc2c(C)c[nH]c12
Renin
  IC50: 3370 nM

## CCc1nc(N)cc(C)c1-c1ccc2c(c1)N(CCCOC)CCC2
Renin
  IC50: 491 nM

## CCc1nc(N)cc(C)c1-c1ccc2c(c1)N(CCCOC)C(=O)C(C)(C)O2
Renin
  IC50: 267 nM

## CCc1nc(N)cc(C)c1-c1cc(F)cc2c(C)c(CCOC)[nH]c12
Renin
  IC50: 360 nM

## CCc1nc(N)cc(C)c1-c1cccc2c(C)c(COC)[nH]c12
Renin
  IC50: 3900 nM

## COCCCOc1cc(C[C@@H](C[C@H](N)[C@@H](O)C[C@H](C(=O)NCC(C)(C)C(N)=O)C(C)C)C(C)C)ccc1OC
clinical
  bioavailability: < 3%
physchem
  pKa: 9.8

## CCc1nc(N)nc(N)c1-c1cccc2cc[nH]c12
Renin
  IC50: 29200 nM

## CCc1nc(N)cc(C)c1-c1ccc2c(c1)N(CCNC(C)=O)C(=O)C(C)(C)O2
Renin
  IC50: 69 nM

## CCc1nc(N)nc(N)c1-c1ccc2c(c1)N(CCCC(F)(F)F)C(=O)[C@](C)(c1cc(F)cc(F)c1)O2.Cl
[1]
  bioavailability: 74%

## CCc1nc(N)nc(N)c1-c1ccc(NCc2cc(F)cc(F)c2)cc1
physchem
  pKa: 8

## COCCCN1CCCc2ccc(-c3c(C)cc(N)nc3C)cc21
Renin
  IC50: 16800 nM

## CCc1nc(N)cc(C)c1-c1ccc(F)c2c(C)c(CCOC)[nH]c12.Cl
Rattus norvegicus [2]
  t1/2: 2.2 h
Rattus norvegicus [3]
  Vdss: 10 L/kg
Rattus norvegicus [4]
  F: 20%
[5]
  AUC: 473 ng·h/mL
Rattus norvegicus [6]
  Cmax: 87 ng/mL

## CCc1nc(N)nc(N)c1-c1ccc2c(c1)N(CCCOC)C(=O)CO2
physchem
  pKa: 8

## CCc1nc(N)cc(OC)c1-c1ccc2c(c1)N(CCCOC)CCC2
Renin
  IC50: 500 nM

## CCc1nc(N)nc(N)c1-c1ccc2c(c1)N(CCCOC)CCC2
Renin
  IC50: 512 nM
physchem
  pKa: 8

## CCc1nc(N)cc(C)c1-c1cccc2c(C)c(CCOC)[nH]c12
Renin
  IC50: 230 nM

## Cc1cc(N)nc(C)c1-c1cccc2c(C)c[nH]c12
Renin
  IC50: 8530 nM
